Test results from ChEMBL document CHEMBL5236662, “Synthesis and biological evaluation of tert-butyl ester and ethyl ester prodrugs of L-γ-methyleneglutamic acid amides for cancer” (Bioorg Med Chem, 2023).
pIC50: −log10 of the molar value. One block for each compound: values may come before it.

How the values were obtained:
[1] = Terminal half life in CD-1 mouse plasma at 2.5 mg/kg, iv measured for 24 hrs by LC-MS/MS analysis; assay type: ADME, organism-based; conditions: in vivo
Summary of the method: (§1)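 Fasted (~4 h) male CD1 mice, n = 24 per route, received 2.5 mg/kg iv or ip in 5% DMSO/95% normal saline. Blood was drawn into K2EDTA at pre-dose, 0.083, 0.5, 1, 2, 4, 8 and 24 h, and plasma was separated. Samples were precipitated with acetonitrile, with tolbutamide as internal standard, then quantified by UPLC-MS/MS (MRM). Parameters came from noncompartmental analysis.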

[2] = Cmax in CD-1 mouse plasma at 2.5 mg/kg, iv measured for 24 hrs by LC-MS/MS analysis; assay type: ADME, organism-based; set-up: time 24 hrs, dose 2.5 mg/kg, route iv; conditions: in vivo; summary of the method: as §1
[3] = Tmax in CD-1 mouse plasma at 2.5 mg/kg, iv measured for 24 hrs by LC-MS/MS analysis; assay type: ADME, organism-based; conditions: in vivo; summary of the method: as §1
[4] = AUC (0 to infinity) in CD-1 mouse plasma at 2.5 mg/kg, iv measured for 24 hrs by LC-MS/MS analysis; assay type: ADME, organism-based; set-up: dose 2.5 mg/kg, time 24 hrs, route iv; summary of the method: as §1
[5] = Apparent half life in CD-1 mouse plasma at 2.5 mg/kg, ip measured for 24 hrs by LC-MS/MS analysis; assay type: ADME, organism-based; conditions: in vivo; summary of the method: as §1
[6] = Cmax in CD-1 mouse plasma at 2.5 mg/kg, ip measured for 24 hrs by LC-MS/MS analysis; assay type: ADME, organism-based; set-up: dose 2.5 mg/kg, time 24 hrs, route ip; conditions: in vivo; summary of the method: as §1
[7] = Tmax in CD-1 mouse plasma at 2.5 mg/kg, ip measured for 24 hrs by LC-MS/MS analysis; assay type: ADME, organism-based; conditions: in vivo; summary of the method: as §1
[8] = AUC (0 to infinity) in CD-1 mouse plasma at 2.5 mg/kg, ip measured for 24 hrs by LC-MS/MS analysis; assay type: ADME, organism-based; set-up: dose 2.5 mg/kg, time 24 hrs, route ip; summary of the method: as §1
[9] = Bioavailability in CD-1 mouse plasma at 2.5 mg/kg, ip measured for 24 hrs by LC-MS/MS analysis; assay type: ADME, organism-based; conditions: in vivo; summary of the method: as §1
[10] = Tmax in CD-1 mouse brain at 2.5 mg/kg, ip measured for 24 hrs by LC-MS/MS analysis; assay type: ADME, organism-based; conditions: in vivo
Summary of the method: (§2)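 Male CD1 mice (25–30 g), fasted ~4 h, given 2.5 mg/kg ip in 5% DMSO/95% normal saline. Brain, liver and kidney were taken at pre-dose, 0.5, 2, 4 and 24 h and homogenized in 5 volumes PBS. Homogenates got tolbutamide internal standard and acetonitrile protein precipitation. UPLC-MS/MS used MRM. Parameters came from noncompartmental analysis.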

[11] = AUC (0 to infinity) in CD-1 mouse brain at 2.5 mg/kg, ip measured for 24 hrs by LC-MS/MS analysis; assay type: ADME, organism-based; set-up: dose 2.5 mg/kg, time 24 hrs, route ip; conditions: in vivo; summary of the method: as §2
[12] = Apparent half life in CD-1 mouse kidney at 2.5 mg/kg, ip measured for 24 hrs by LC-MS/MS analysis; assay type: ADME, organism-based; conditions: in vivo; summary of the method: as §2
[13] = Cmax in CD-1 mouse kidney at 2.5 mg/kg, ip measured for 24 hrs by LC-MS/MS analysis; assay type: ADME, organism-based; set-up: dose 2.5 mg/kg, time 24 hrs, route ip; conditions: in vivo; summary of the method: as §2
[14] = Tmax in CD-1 mouse kidney at 2.5 mg/kg, ip measured for 24 hrs by LC-MS/MS analysis; assay type: ADME, organism-based; conditions: in vivo; summary of the method: as §2
[15] = AUC (0 to infinity) in CD-1 mouse kidney at 2.5 mg/kg, ip measured for 24 hrs by LC-MS/MS analysis; assay type: ADME, organism-based; set-up: time 24 hrs, dose 2.5 mg/kg, route ip; conditions: in vivo; summary of the method: as §2
[16] = Apparent half life in CD-1 mouse liver at 2.5 mg/kg, ip measured for 24 hrs by LC-MS/MS analysis; assay type: ADME, organism-based; conditions: in vivo; summary of the method: as §2
[17] = Cmax in CD-1 mouse liver at 2.5 mg/kg, ip measured for 24 hrs by LC-MS/MS analysis; assay type: ADME, organism-based; set-up: time 24 hrs, dose 2.5 mg/kg, route ip; conditions: in vivo; summary of the method: as §2
[18] = Tmax in CD-1 mouse liver at 2.5 mg/kg, ip measured for 24 hrs by LC-MS/MS analysis; assay type: ADME, organism-based; conditions: in vivo; summary of the method: as §2
[19] = AUC (0 to infinity) in CD-1 mouse liver at 2.5 mg/kg, ip measured for 24 hrs by LC-MS/MS analysis; assay type: ADME, organism-based; set-up: time 24 hrs, dose 2.5 mg/kg, route ip; conditions: in vivo; summary of the method: as §2
[20] = Clearance in CD-1 mouse plasma at 2.5 mg/kg, iv measured for 24 hrs by LC-MS/MS analysis relative to hepatic blood flow; assay type: ADME, organism-based; conditions: in vivo; summary of the method: as §1
[21] = Volume of distribution in CD-1 mouse plasma at 2.5 mg/kg, iv measured for 24 hrs by LC-MS/MS analysis; assay type: ADME, organism-based; conditions: in vivo; summary of the method: as §1
BNC3 = assay: Antiproliferative activity against human BNC3 cells assessed as suppression of cell growth incubated for 24 to 72 hrs by CCK-8 assay; assay type: functional, cell-based; conditions: dose 10-300 µM, time 24-72 hrs
Summary of the method: (§3)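 Primary patient-derived glioblastoma lines were grown in RPMI 1640 with 10% FBS. Cells were seeded at 3,000 per well and dosed 24 h later at 10, 50, 100, 200 and 300 μM for 24 or 72 h, with BiCNU as control. CCK-8 was added and OD450 read after 2 h at 37 °C. Data are % cell survival, from 3 independent replicates.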

BNC6 = assay: Antiproliferative activity against human BNC6 cells assessed as suppression of cell growth incubated for 24 to 72 hrs by CCK-8 assay; assay type: functional, cell-based; conditions: dose 10-300 µM, time 24-72 hrs; summary of the method: as §3
[22] = Antiproliferative activity against human BNC3 cells assessed as inhibition of cell growth incubated for 72 hrs by CCK-8 assay; assay type: functional, cell-based; conditions: BNC3, 72 h; summary of the method: as §3
[23] = Antiproliferative activity against human BNC6 cells assessed as inhibition of cell growth incubated for 72 hrs by CCK-8 assay; assay type: functional, cell-based; conditions: BNC6, 72 h; summary of the method: as §3
[24] = Antiproliferative activity against human WSU-HN30 cells assessed as inhibition of cell growth incubated for 72 hrs by CCK-8 assay; assay type: functional, cell-based; conditions: WSU-HN30, 72 h
Summary of the method: (§4)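 Radiotherapy-resistant HNSCC lines were used: HN30 from pharynx SCC and HN31 from a lymph-node metastasis of the same patient. Cells in RPMI 1640 with 10% FBS were seeded at 3,000 per well and treated 24 h later with 10–300 μM (5 levels) for 24 or 72 h, with cisplatin as control. CCK-8 was read at OD450 after 2 h. Data are % survival, n = 3 independent experiments.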

[25] = Antiproliferative activity against human WSU-HN31 cells assessed as inhibition of cell growth incubated for 72 hrs by CCK-8 assay; assay type: functional, cell-based; conditions: WSU-HN31, 72 h; summary of the method: as §4
WSU-HN30 = assay: Antiproliferative activity against human WSU-HN30 cells assessed as suppression of cell growth incubated for 24 to 72 hrs by CCK-8 assay; assay type: functional, cell-based; conditions: dose 10-300 µM, time 24-72 hrs; summary of the method: as §4
WSU-HN31 = assay: Antiproliferative activity against human WSU-HN31 cells assessed as suppression of cell growth incubated for 24 to 72 hrs by CCK-8 assay; assay type: functional, cell-based; conditions: dose 10-300 µM, time 24-72 hrs; summary of the method: as §4
[26] = Cytotoxicity against human MCF-10A cells assessed as inhibition of cell growth incubated for 72 hrs by Hoechst 33342/propidium iodide staining based fluorescence analysis; assay type: toxicity; conditions: human, MCF-10A cells
[27] = Cytotoxicity against human MCF-10A cells assessed as inhibition of cell growth incubated for 24 hrs by Hoechst 33342/propidium iodide staining based fluorescence analysis; assay type: toxicity; conditions: human, MCF-10A cells
[28] = Stability in mouse plasma assessed as drug degradation; assay type: ADME, cell-free
[29] = Stability in mouse liver microsomes assessed as drug degradation; assay type: ADME, Microsome

beta t1/2 [1]: 48 min
Cmax [2]: 3016 ng/mL
Tmax [3]: 7.2 min
AUC(0-inf) [4]: 1460 ng·h/mL
t1/2(app) [5]: 25.8 min
Cmax [6]: 1543 ng/mL
Tmax [7]: 13.2 min
AUC(0-inf) [8]: 967 ng·h/mL
F [9]: 66%
Tmax [10]: 30 min
AUC [11]: 44 ng·h/g
t1/2(app) [12]: 27.6 min
Cmax [13]: 17681 ng/g
Tmax [14]: 30 min
AUC [15]: 21944 ng·h/g
t1/2(app) [16]: 25.8 min
Cmax [17]: 7291 ng/g
Tmax [18]: 60 min
AUC [19]: 10596 ng·h/g
CL [20]: 31%
Vd [21]: 4.6 L/kg
SMILES: C=C(C[C@H](N)C(=O)O)C(=O)NCc1ccc(F)cc1
Activity (BNC3): Dose-Dependent Effect
Activity (BNC6): Dose-Dependent Effect
pIC50 [22]: 3.77
pIC50 [23]: 3.72
pIC50 [24]: 3.99
pIC50 [25]: 3.71
Activity (WSU-HN30): Dose-Dependent Effect
Activity (WSU-HN31): Dose-Dependent Effect
IC50 at 72 h [26]: > 1000 µM
IC50 at 24 h [27]: > 1000 µM

Stability [28]: Unstable
Stability [29]: Unstable
SMILES: NCc1ccc(F)cc1
